Measured values gathered from unrelated publications.
Compare with care: the assays were run in different laboratories.
Medium: Caco-2

Structure (SMILES) | setting | efflux ratio
Cn1c(=O)c2c(nc(S)n2C)n(C)c1=O | 10 µM, 2 h | 3.3
CO[C@@H](C[C@H]1C(C)=CC[C@@H]2[C@]3(C)C[C@H](O[C@@H]4O[C@@H](C)[C@H](OC(=O)c5cccc(O)c5)[C@@H](O[C@@H]5O[C@H](CO)[C@@H](O)[C@H](O)[C@H]5NC(C)=O)[C@H]4O)[C@@H](O)C(C)(C)[C@H]3CC[C@]21C)[C@H](N)C(=O)O.O=C(O)C(F)(F)F | 5 µM, 1 h | 4.6
CNC(=C[N+](=O)[O-])NCCSCc1ccc(CN(C)C)o1 |  | 5
CC(C)NCC(O)COc1cccc2ccccc12 (stereo not drawn) | 5 µM, 1 h | 0.8
C[C@H]1O[C@@H](O[C@H]2[C@@H](O)C[C@H](O[C@H]3[C@@H](O)C[C@H](O[C@H]4CC[C@@]5(C)[C@H](CC[C@@H]6[C@@H]5C[C@@H](O)[C@]5(C)[C@@H](C7=CC(=O)OC7)CC[C@]65O)C4)O[C@@H]3C)O[C@@H]2C)C[C@H](O)[C@@H]1O |  | 643
CC(C)NCC(O)COc1cccc2ccccc12 (stereo not drawn) | 10 µM, 2 h, pH 7.4 | 0.47
Nc1nc2c(ncn2COCCO)c(=O)[nH]1 | 10 µM, 2 h, pH 7.4 | 9.42
CCOC(=O)[C@@]12C[C@@H]1[C@@H](n1ccc3c(NC)nc(C#Cc4ccc(Cl)s4)nc31)[C@H](O)[C@@H]2O | 10 µM, 2 h, pH 7.4 | 15.6
C[C@H]1O[C@@H](O[C@H]2[C@@H](O)C[C@H](O[C@H]3[C@@H](O)C[C@H](O[C@H]4CC[C@@]5(C)[C@H](CC[C@@H]6[C@@H]5C[C@@H](O)[C@]5(C)[C@@H](C7=CC(=O)OC7)CC[C@]65O)C4)O[C@@H]3C)O[C@@H]2C)C[C@H](O)[C@@H]1O | 10 µM, 2 h, pH 7.4 | 87.9
